In the library only some 4.6% were active in any assay of this set; here they are far more common.
Rtt109 Vps75: blocks Candida albicans Rtt109/Vps75 acetyltransferase activity; Q5AAJ8; inhibition, % at 34.9 µM; 0.16% of 330,000 active; AID 540336; purified Rtt109/Vps75, ThioGlo CoA-SH fluorescence, 4 h;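 active = inhibition of at least 50% in every replicate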
HDAC3 inh: inhibitors of human histone deacetylase 3; inhibition, % at 8.3 µM; recombinant HDAC3, fluorogenic peptide/trypsin coupled, fluorescence; O15379; 0.15% of 320,000 active; in the data active = inhibition above about 26%, passing the limit was not always enough
ALR H2O2 inh: human ALR oxidase inhibition via reduced H2O2; purified ALR, DTT oxidation, H2O2 HRP-luminol luminescence; inhibition, % (no concentration beside the values); 3.8% of 290,000 active;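 active = mean replicate inhibition above about 79%, with every replicate also reaching it, limit read from the data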
Target sequence (P55789 whole entry, looked up): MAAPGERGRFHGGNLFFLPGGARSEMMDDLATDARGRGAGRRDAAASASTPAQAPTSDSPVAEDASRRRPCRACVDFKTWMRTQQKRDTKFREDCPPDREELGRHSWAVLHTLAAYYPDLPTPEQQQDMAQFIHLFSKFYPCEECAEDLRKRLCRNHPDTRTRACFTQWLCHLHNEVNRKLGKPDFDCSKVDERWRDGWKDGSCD
FAS-TE inh: inhibitors of human fatty acid synthase thioesterase domain; P49327; 0.67% of 360,000 active; recombinant FAS-TE, OMFH fluorogenic substrate, fluorescence endpoint; inhibition, % at 15 µM;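 active = compounds whose normalised, plate-corrected inhibition of enzyme fluorescence in the single-dose primary screen is 50% or more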;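 also: 0% = DMSO with enzyme and 100% = substrate without enzyme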
UCH37 DUB inh: inhibitors of human deubiquitinating enzyme UCH37; AID 588478; 0.33% of 330,000 active; Q9Y5K5; purified proteasome/UCH37, Ub-AMC cleavage fluorescence; inhibition, % (no concentration beside the values);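 active = mean inhibition over replicate wells above about 20%, limit read from the data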;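 also: 0% = compound-free wells with enzyme and 100% = wells lacking proteasome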
Target sequence (Q9Y5K5 whole entry, looked up): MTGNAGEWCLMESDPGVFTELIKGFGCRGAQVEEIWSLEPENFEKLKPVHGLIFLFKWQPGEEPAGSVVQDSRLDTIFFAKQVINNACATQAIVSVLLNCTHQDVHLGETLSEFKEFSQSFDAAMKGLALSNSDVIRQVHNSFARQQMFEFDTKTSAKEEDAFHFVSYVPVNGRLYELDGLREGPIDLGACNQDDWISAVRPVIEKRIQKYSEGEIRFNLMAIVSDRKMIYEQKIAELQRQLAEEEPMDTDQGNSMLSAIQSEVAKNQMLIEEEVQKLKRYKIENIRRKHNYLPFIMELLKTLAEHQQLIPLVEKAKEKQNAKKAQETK
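assay system = human UCH37 enzyme supplied as purified proteasome complex | amount = proteasome at 0.15 nM in the dispensed enzyme solution | schedule = 30 min compound-proteasome preincubation then 25 min substrate reaction, room temperature | measured by = fluorescence, ex 355 nm, em 460 nm | benchmarks = no-proteasome wells (full inhibition) and compound-free wells (no inhibition)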
M18AAP inhibitor: blocks P. falciparum M18 aspartyl aminopeptidase. 1.2% of 290,000 active. inhibition, % at 7.35 µM. recombinant PfM18AAP, H-Glu-NHMec fluorogenic cleavage;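 active = inhibition above the campaign mean inhibition over all tested compounds plus 3 SD, cut at about 28% in these data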;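 also: 0% = plate median of test compound wells and 100% = 2 mM ZnCl2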
* = called active by the depositor; i = inactive; nt = no result given.

SMILES	Rtt109 Vps75	HDAC3 inh	ALR H2O2 inh	FAS-TE inh	UCH37 DUB inh	M18AAP inhibitor
CC(=O)Nc1ccc(SCC(=O)c2cc(C)n(CC(F)(F)F)c2C)cc1	-6	1	nt	-3	4	19
Cc1ccccc1-c1nc(CS(=O)CC(=O)NCCCN(C)c2ccccc2)c(C)o1 (centres undefined)	1	0	99*	-2	0	7
N=c1sccn1CC(=O)Nc1cccc2ccccc12	4	-3	-31	-18	20*	-1
CN1CCC(=O)N([C@H](CSc2ccccc2)c2ccccc2)CC1	10	-1	13	-10	2	-5
Cc1ccc(C=NNC(=O)CN(Cc2ccccc2)S(=O)(=O)c2ccc3c(c2)OCCO3)cc1	nt	nt	nt	nt	5	nt
CSc1nc2[nH]ncc2c(=O)n1-c1ccccc1	-15	3	-3	-11	0	61*
O=S(=O)(Nc1ccc(-c2nnc(SCc3ccc(Cl)cc3)o2)cc1)c1ccccc1	57*	-7	-30	30	5	-11
CN(C)N1C(=O)CC(NNC(=O)c2ccncc2)C1=O (centres undefined)	-5	-7	86*	-7	0	5
CCCn1c(SCCc2ccccc2)nc2c1c(=O)[nH]c(=O)n2C	12	5	14	3	1	-3
Cc1cc(C(=O)NN=Cc2ccco2)n[nH]1	nt	nt	nt	nt	6	nt
CCc1c(C)c2cc(Cl)c(O)c(CN3CCCCC3)c2oc1=O	i	-334	98*	-4	i	4
O=C(COc1ccc(Cl)cc1[N+](=O)[O-])NN=Cc1cccs1	nt	nt	nt	nt	5	nt
Cc1ccc(NC(=O)CCCn2c(=S)[nH]c3ccsc3c2=O)cc1C	-5	8	84*	1	-5	2
O=C(CSc1nc2ccccc2[nH]1)N=Nc1c(O)[nH]c2ccccc12	nt	1	96*	-6	7	11
C/C(=N\N(Cc1ccccc1)c1ccccc1)c1ccncc1	4	-3	99*	16	nt	0
O=C(NNC(=S)Nc1ccccc1)c1ccc2ncccc2c1	2	0	78*	-6	6	9
CC(=NNC(=O)CON=C(C)c1cccs1)c1ccc(N)cc1	nt	nt	nt	nt	2	nt
COc1ccccc1NC(=S)NNC(=O)c1ccc(O)cc1	-12	-4	99*	-4	1	12
COc1ccc(C=NNC(=O)c2cc(-c3cccc(C)c3)nc3ccccc23)cc1O	nt	nt	nt	nt	3	nt
Cc1nc(C(F)(F)F)c(C(=O)NN=C(N)c2cccnc2)s1	nt	nt	nt	nt	5	nt
CC(=NNC(=O)C(=O)Nc1cccc(Cl)c1C)c1ccncc1	nt	nt	nt	nt	0	nt
CN(C)/C=C/C(=O)c1ccc(Br)s1	1	5	92*	-4	19	5
CCC(=O)Nc1nnc(C(C)(C)C)s1	0	1	98*	-7	3	2
O=[N+]([O-])c1ccccc1NN=C1CCc2ccccc21	nt	nt	nt	nt	4	nt
Cc1ccc(-c2nc3ccccc3nc2Cl)cc1	-3	2	91*	6	-5	-11
SMILES	Rtt109 Vps75	HDAC3 inh	ALR H2O2 inh	FAS-TE inh	UCH37 DUB inh	M18AAP inhibitor
COc1cc(/C=C(\C#N)c2nc3ccccc3n2C)cc(OC)c1O	-2	7	99*	-12	4	15
CC(NC(=O)c1ccc(N2CCCC2)c([N+](=O)[O-])c1)c1ccc(S(N)(=O)=O)cc1 (centres undefined)	-2	-5	98*	-2	3	0
COc1ccc2nc(C)cc(Nc3ccc(N4CCOCC4)cc3)c2c1	-22	-2	16	-8	12	-6
Cc1cc(SCC(=O)Nc2ccc(O)cc2)n2ncc(-c3ccccc3)c2n1	-21	nt	-8	7	-40	3
CC(=NNc1nncc2ccccc12)c1ccc(O)cc1	nt	nt	nt	nt	2	nt
CCOC(=O)CN1C(=O)S/C(=C\c2ccc(-c3ccc(C(=O)O)c(Cl)c3)o2)C1=O	10	9	55	4	-3	7
COc1cc(NC(=O)COC(=O)CON=C(C)c2ccc3c(c2)OCO3)cc(OC)c1OC	nt	nt	nt	nt	5	nt
Cc1ccc(N2C(=O)CSC2c2cccnc2)cc1F (centres undefined)	2	0	100*	-5	5	4
CCC(=O)Nc1ccc(NC(=O)c2c(C)nc3ccccn23)cc1	2	nt	-7	-4	6	-6
Cc1cccc(-c2cnn(-c3cccc([N+](=O)[O-])c3)c2N)c1	1	-2	92*	48	1	-10
CCOC(=O)Cc1csc(NN=Cc2ccc(N(C)C)cc2)n1	nt	nt	nt	nt	-6	nt
CC(C)c1ccc(C2c3[nH]c4ccccc4c3C[C@H]3C(=O)N(c4ccccc4C(=O)N4CCC[C@H]4C(=O)O)C(=O)N23)cc1 (some centres undefined)	17	11	98*	13	5	5
COc1cccc(CN(C(=O)c2ccccc2Br)C2CCS(=O)(=O)C2)c1 (centres undefined)	0	1	-1	1	3	-1
CC(=O)NCCC(=O)Nc1sc2c(c1-c1nc3ccccc3[nH]1)CCCC2	6	-1	98*	1	-62	8
COc1ccc(C(=O)NC(=S)NNC(=O)CNC(=O)C2CCCCC2)cc1	-7	5	99*	-2	2	7
COc1cc(NC(=O)CSc2ccc(-c3ccco3)nn2)cc(OC)c1	-1	4	98*	0	0	-19
N#Cc1c(N=C/C=C/c2ccccc2)sc2c1CCCC2	nt	nt	nt	nt	6	nt
COc1ccc(/C=C/C(=O)c2ccc(O)cc2)cc1	15	8	97*	-5	-4	3
Cc1ccc(C=NNC(=O)c2cccc(S(=O)(=O)Nc3ccccc3Cl)c2)s1	nt	nt	nt	nt	5	nt

Compound activity as filed in PubChem BioAssay.
